Data: publication PMC5026420 (Science Advances, 2016)
Substitutions are numbered along the chain they refer to. Like-named read-outs stand apart in the source and are kept apart here.

How the values were obtained:
[1] = system: CckA_ΔTM W523A; details: cited from earlier work
[2] = target: T1, CckA_ΔTM (Caulobacter vibrioides, UniProt Q9X688); assay: CckA phosphorylation assay by autoradiography; format: biochemical, Caulobacter crescentus; details: for net CckA_ΔTM~P after addition of effector: ADP or c-di-GMP added after 30 min of incubation with 500 μM ATP
T1 sequence (Q9X688 72-691): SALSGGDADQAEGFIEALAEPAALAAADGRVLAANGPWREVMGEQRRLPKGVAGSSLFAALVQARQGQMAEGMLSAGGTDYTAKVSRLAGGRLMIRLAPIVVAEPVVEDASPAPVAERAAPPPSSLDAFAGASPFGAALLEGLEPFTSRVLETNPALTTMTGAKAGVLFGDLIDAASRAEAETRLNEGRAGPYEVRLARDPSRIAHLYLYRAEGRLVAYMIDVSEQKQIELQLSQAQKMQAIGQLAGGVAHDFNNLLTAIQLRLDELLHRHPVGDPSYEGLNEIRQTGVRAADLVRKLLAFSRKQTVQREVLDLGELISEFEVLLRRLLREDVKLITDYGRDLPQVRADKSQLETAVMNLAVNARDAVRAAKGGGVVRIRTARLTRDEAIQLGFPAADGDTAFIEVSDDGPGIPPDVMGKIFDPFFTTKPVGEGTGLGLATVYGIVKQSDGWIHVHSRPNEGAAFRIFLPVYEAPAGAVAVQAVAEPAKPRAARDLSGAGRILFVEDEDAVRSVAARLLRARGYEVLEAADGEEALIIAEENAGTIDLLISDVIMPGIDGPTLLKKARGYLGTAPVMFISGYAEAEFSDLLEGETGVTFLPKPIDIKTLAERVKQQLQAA
In short: (§1)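 MBP-tagged CckA_ΔTM (residues S72–A691) or its point mutants are incubated at room temperature with 500 μM ATP plus 5 μCi γ32P-ATP. Further nucleotides are added at set times. Where applicable, ATP is converted to ADP with 1.5 U hexokinase and 5 mM D-glucose. Reactions are stopped in SDS sample buffer and run on 10% SDS gels. Wet gels are exposed to a phosphor screen (0.5–3 h) and scanned.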

[3] = target: T2, CckA_ΔTM G318A (Caulobacter vibrioides, UniProt Q9X688, G318A); assay: CckA phosphorylation assay by autoradiography, G318A; format: biochemical, Caulobacter crescentus; details: 15 min of ATP incubation, 75 μM c-di-GMP
T2 sequence (Q9X688 72-691 G318A): T1 sequence (Q9X688 72-691) with G247A
In short: as §1

[4] = system: CckA_ΔTM Y514D; details: cited from earlier work
[5] = target: T3, CckA_CA (Caulobacter vibrioides, UniProt Q9X688); assay: ITC ligand binding to CckA_CA; parameters: species or system Caulobacter crescentus
T3 sequence (Q9X688 379-545): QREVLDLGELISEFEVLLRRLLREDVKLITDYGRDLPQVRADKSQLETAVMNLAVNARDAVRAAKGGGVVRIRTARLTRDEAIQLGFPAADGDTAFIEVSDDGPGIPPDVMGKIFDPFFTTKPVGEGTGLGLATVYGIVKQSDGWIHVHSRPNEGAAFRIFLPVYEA
In short: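 Protein was expressed in E. coli Rosetta (DE3), induced with 0.1 mM IPTG at 22°C, and purified by Ni-NTA then gel filtration (30 mM Tris-HCl pH 7.5, 100 mM NaCl, 5 mM MgCl2). Isothermal titration calorimetry was run at 25 or 12°C, stirring 300 rpm, 200 s preinjection delay, 250 s recording interval. Data were fitted to a single-site model, refitted with N fixed at 1.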

[6] = system: CckA_ΔTM F539A; details: cited from earlier work
[7] = target: T4, CckA_ΔTM G515D (Caulobacter vibrioides, UniProt Q9X688, G515D); assay: CckA phosphorylation assay by autoradiography, G515D; format: biochemical, Caulobacter crescentus; details: 15 min of ATP incubation, 75 μM c-di-GMP
T4 sequence (Q9X688 72-691 G515D): T1 sequence (Q9X688 72-691) with G444D
In short: as §1

[8] = target: T1, CckA_ΔTM; assay: Global fit of kinetic model to CckA_ΔTM phosphorylation progress curves; format: biochemical, Caulobacter crescentus; details: simulations; rate with which the data can be fit
In short: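 Progress curves of net CckA_ΔTM~P come from radiolabelled ATP reactions, with ADP or c-di-GMP added to aliquots after 30 min. The curves were globally fitted to a kinetic model using standard first- and second-order reaction kinetics, set up as a system of coupled ordinary differential equations. Rate parameters such as kr are taken from that global fit.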

Structure (SMILES)	c-di-GMP binding in UV-cross-linking experiments [1]	net CckA phosphorylation with effector present throughout ([2]; 15 min of ATP incubation, 75 μM c-di-GMP)	net CckA_ΔTM~P after addition of effector [2]	response of net phosphorylation to c-di-GMP [3]	c-di-GMP binding in UV-cross-linking experiments [4]	Kd ([5]; read-out: Kd, c-di-GMP binding, Fig. 3C (in the presence of 5 mM ADP or AMPPNP)) [µM]	c-di-GMP binding in UV-cross-linking experiments [6]	response of net phosphorylation to c-di-GMP (in vitro phenotype) [7]	rate of debinding (kr) [8]	Kd ([5]; read-out: Kd, AMPPNP binding, - c-di-GMP, 12°C) [µM]
Nc1nc2c(ncn2[C@@H]2O[C@@H]3COP(=O)(O)O[C@H]4[C@@H](O)[C@H](n5cnc6c(=O)[nH]c(N)nc65)O[C@@H]4COP(=O)(O)O[C@H]3[C@H]2O)c(=O)[nH]1 [c-di-GMP, cyclic di–guanosine monophosphate]	lack of c-di-GMP binding	effectively blocked	efficiently and rapidly dephosphorylated	virtually no response	lack of c-di-GMP binding	~20	lack of c-di-GMP binding	identical to that of G318A		
Nc1ncnc2c1ncn2[C@@H]1O[C@H](COP(=O)(O)OP(=O)(O)O)[C@@H](O)[C@H]1O [ADP, adenosine diphosphate]			dose-dependent boost in dephosphorylation						10^−2 to 10^−3 s^−1	
Nc1ncnc2c1ncn2[C@@H]1O[C@H](COP(=O)(O)OP(=O)(O)NP(=O)(O)O)[C@@H](O)[C@H]1O [AMPPNP]										~10
